Measurements taken from ChEMBL document CHEMBL4346668, “Novel multitarget inhibitors with antiangiogenic and immunomodulator properties” (Eur J Med Chem, 2019).

Assays:
HeLa = assay: Antiproliferative activity against human HeLa cells incubated for 2 days by MTT assay; assay type: functional, cell-based; details: 48 h
In short: (§1)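 MTT assay. Cells seeded at 3 × 10³/well (HeLa, A549, HMEC-1, HEK-293) or 5 × 10³/well (HT-29, MCF-7) in their growth media with serial compound dilutions from 10 mM DMSO stocks. Incubated 2 days at 37 °C, 5% CO₂, then MTT added for 3 h and formazan dissolved in DMSO. A540 read and viability expressed versus untreated cells. IC₅₀ determined graphically; three independent experiments.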

A549 [1] = assay: Antiproliferative activity against human A549 cells incubated for 2 days by MTT assay; assay type: functional, cell-based; details: A549, 48 h; in short: as §1
A549 [2] = assay: Effect on VEGFR2 in human A549 cells assessed as membrane VEGFR2 level at 10 uM incubated for 24 hrs by flow cytometric analysis relative to control; assay type: functional
In short: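 A549 cells incubated 24 h with compound at 10 µM. Membrane VEGFR-2 (fixed cells) and total VEGFR-2 (permeabilized or lysate) stained with Alexa Fluor 647 anti-CD309 and quantified by flow cytometry relative to DMSO control; mean ± SD of three experiments.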

HMEC-1 [3] = assay: Antiproliferative activity against HMEC1 cells incubated for 2 days by MTT assay; assay type: cell-based; details: Homo sapiens, HMEC-1, 48 h; in short: as §1
HMEC-1 [4] = assay: Antiangiogenic activity against HMEC1 cells assessed as inhibition of tube formation incubated for 20 hrs by matrigel based tube formation assay; assay type: functional, Homo sapiens
In short: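 HMEC-1 cells in EGM-2MV medium seeded at 2 x 10⁴ cells/well on Matrigel (10 mg/mL, gelled 30 min at 37°C) and attached for 30 min. Compounds were added at different concentrations and tube formation was assessed after 20 h at 37°C. The minimum concentration at which inhibition began was reported. Data representative of three experiments.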

MCF7 = assay: Antiproliferative activity against human MCF7 cells incubated for 2 days by MTT assay; assay type: functional, cell-based; details: MCF7, 48 h; in short: as §1
HEK293 = assay: Antiproliferative activity against HEK293 cells incubated for 2 days by MTT assay; assay type: cell-based; details: Homo sapiens, HEK293, 48 h; in short: as §1
A549 [5] = assay: Effect on VEGFR2 in human A549 cells assessed as total VEGFR2 level at 10 uM incubated for 24 hrs by flow cytometric analysis relative to control; assay type: functional
A549 [6] = assay: Immunomodulatory activity in human A549 cells assessed as reduction in PD-L1 expression level at 100 uM incubated for 24 hrs by ELISA relative to control; assay type: functional; design: scale not given: the % may be the effect or the level left
In short: (§2)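 A549 cells (3·10⁵/well) treated 24 h with compound; final concentration 100 µM for some compounds and 15 µM for others per table footnote. Lysates protein-normalized by Bradford, and PD-L1 and c-Myc quantified by commercial ELISA kits as % of DMSO-treated cells. Mean ± SD of three experiments.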

HT-29 [7] = assay: Antiproliferative activity against human HT-29 cells incubated for 2 days by MTT assay; assay type: functional, cell-based; details: HT-29, 48 h; in short: as §1
A549 [8] = assay: Induction of apoptosis in human A549 cells assessed as apoptotic cells at 100 uM incubated for 24 hrs by FITC-Annexin V staining based flow cytometric analysis (reference value: 20%); assay type: functional
[9] = biological target: Vascular endothelial growth factor receptor 2 (Homo sapiens) (UniProt P35968)
Sequence of Vascular endothelial growth factor receptor 2 (Homo sapiens) (P35968 whole entry): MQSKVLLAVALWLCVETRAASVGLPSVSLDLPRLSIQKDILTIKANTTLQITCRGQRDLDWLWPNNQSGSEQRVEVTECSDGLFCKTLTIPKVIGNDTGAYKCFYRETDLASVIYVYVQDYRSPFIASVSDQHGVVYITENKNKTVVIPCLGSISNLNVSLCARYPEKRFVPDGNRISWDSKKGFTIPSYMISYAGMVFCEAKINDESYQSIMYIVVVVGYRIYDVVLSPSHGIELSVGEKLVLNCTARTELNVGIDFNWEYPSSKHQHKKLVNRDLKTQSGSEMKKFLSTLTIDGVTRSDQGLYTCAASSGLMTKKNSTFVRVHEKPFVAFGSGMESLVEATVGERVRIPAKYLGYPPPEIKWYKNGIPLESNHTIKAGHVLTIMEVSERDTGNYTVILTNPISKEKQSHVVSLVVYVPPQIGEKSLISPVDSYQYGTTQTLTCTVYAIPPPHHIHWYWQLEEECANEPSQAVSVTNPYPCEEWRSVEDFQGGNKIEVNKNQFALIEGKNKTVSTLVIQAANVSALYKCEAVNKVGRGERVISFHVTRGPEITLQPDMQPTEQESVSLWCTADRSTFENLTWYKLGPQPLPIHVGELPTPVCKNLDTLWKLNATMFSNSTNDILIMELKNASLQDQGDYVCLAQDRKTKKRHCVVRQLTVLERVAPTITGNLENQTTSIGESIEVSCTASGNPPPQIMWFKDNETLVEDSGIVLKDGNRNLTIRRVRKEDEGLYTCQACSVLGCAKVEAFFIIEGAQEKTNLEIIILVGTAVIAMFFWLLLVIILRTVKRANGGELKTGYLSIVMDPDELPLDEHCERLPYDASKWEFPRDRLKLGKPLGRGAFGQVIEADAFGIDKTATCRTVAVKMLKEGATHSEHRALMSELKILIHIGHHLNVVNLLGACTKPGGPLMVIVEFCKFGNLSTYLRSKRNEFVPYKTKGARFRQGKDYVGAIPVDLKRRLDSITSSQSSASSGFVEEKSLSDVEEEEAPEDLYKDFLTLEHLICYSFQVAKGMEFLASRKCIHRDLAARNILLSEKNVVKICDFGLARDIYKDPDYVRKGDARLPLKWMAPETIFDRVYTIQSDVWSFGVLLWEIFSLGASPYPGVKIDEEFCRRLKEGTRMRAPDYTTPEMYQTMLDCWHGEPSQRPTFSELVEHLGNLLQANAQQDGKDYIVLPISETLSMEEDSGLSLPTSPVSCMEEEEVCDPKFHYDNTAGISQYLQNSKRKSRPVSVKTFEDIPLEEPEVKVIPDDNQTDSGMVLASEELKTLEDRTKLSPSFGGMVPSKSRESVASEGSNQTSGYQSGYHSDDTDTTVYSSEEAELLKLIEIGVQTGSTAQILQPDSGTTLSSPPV

HMEC-1 [10] = assay: Effect on VEGFR2 in HMEC1 cells assessed as total VEGFR2 level at 100 uM incubated for 24 hrs by flow cytometric analysis relative to control; assay type: functional, Homo sapiens
In short: (§3)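 HMEC-1 cells exposed 24 h to compound at 100 µM. Membrane VEGFR-2 measured on fixed cells stained with Alexa Fluor 647 anti-CD309; total VEGFR-2 measured after Triton X-100 permeabilization before fixation. Read by flow cytometry as % of DMSO control.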

A549 [11] = assay: Effect on VEGFR2 in human A549 cells assessed as total VEGFR2 level at 100 uM incubated for 24 hrs by flow cytometric analysis relative to control; assay type: functional
HMEC-1 [12] = assay: Effect on VEGFR2 in HMEC1 cells assessed as membrane VEGFR2 level at 100 uM incubated for 24 hrs by flow cytometric analysis relative to control; assay type: functional, Homo sapiens; in short: as §3
A549 [13] = assay: Antiproliferative activity against human A549 cells at 200 uM incubated for 24 hrs in presence of Jurkat T cells by trypan blue staining based Neubauer chamber method relative to control; assay type: functional
In short: (§4)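 Co-culture of 5 × 10⁴ tumor cells/well with 2 × 10⁵ PD-1-expressing Jurkat T cells in 1.5 mL, treated 24 h with compound at 200 µM. Supernatant discarded; tumor cells trypsinized, stained with trypan blue and living cells counted in a Neubauer chamber. Proliferation inhibition (%) attributable to Jurkat presence reported; representative of three experiments.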

A549 [14] = assay: Immunomodulatory activity in human A549 cells assessed as reduction in c-Myc expression level at 100 uM incubated for 24 hrs by ELISA relative to control; assay type: functional; design: scale not given: the % may be the effect or the level left; in short: as §2
HT-29 [15] = assay: Antiproliferative activity against human HT-29 cells at 200 uM incubated for 24 hrs in presence of Jurkat T cells by trypan blue staining based Neubauer chamber method relative to control; assay type: functional; in short: as §4
A549 [16] = assay: Effect on VEGFR2 in human A549 cells assessed as membrane VEGFR2 level at 100 uM incubated for 24 hrs by flow cytometric analysis relative to control; assay type: functional
In short: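 A549 cells exposed 24 h to compound at 100 µM. Membrane VEGFR-2 stained on fixed cells with Alexa Fluor 647 anti-VEGFR-2; Triton X-100 permeabilization before fixation used for total VEGFR-2. Flow cytometry, % of DMSO control; mean ± SD of three experiments.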

[17] = biological target: Programmed cell death 1 ligand 1 (Homo sapiens) (UniProt Q9NZQ7); assay: Binding affinity to PDL1 (unknown origin) assessed as change in melting temperature at 100 uM by fluorescence based real time RT-PCR analysis
Sequence of Programmed cell death 1 ligand 1 (Homo sapiens) (Q9NZQ7 whole entry): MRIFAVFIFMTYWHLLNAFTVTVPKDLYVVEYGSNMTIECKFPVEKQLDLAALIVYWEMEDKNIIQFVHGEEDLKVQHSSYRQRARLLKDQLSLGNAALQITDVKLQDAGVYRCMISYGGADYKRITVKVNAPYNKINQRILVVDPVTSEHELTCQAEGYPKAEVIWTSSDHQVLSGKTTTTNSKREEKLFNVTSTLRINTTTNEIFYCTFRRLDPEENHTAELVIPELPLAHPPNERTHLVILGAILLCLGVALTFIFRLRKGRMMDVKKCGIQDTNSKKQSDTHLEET

HMEC-1 [18] = assay: Effect on VEGFR2 in HMEC1 cells assessed as total VEGFR2 level at 10 uM incubated for 24 hrs by flow cytometric analysis relative to control; assay type: functional, Homo sapiens
In short: (§5)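 HMEC-1 cells exposed 24 h to compound. Membrane VEGFR-2 measured on fixed cells stained with Alexa Fluor 647 anti-CD309; total VEGFR-2 measured on lysates or permeabilized cells. Read by flow cytometry as % of DMSO control; mean ± SD of three experiments.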

HMEC-1 [19] = assay: Effect on VEGFR2 in HMEC1 cells assessed as membrane VEGFR2 level at 10 uM incubated for 24 hrs by flow cytometric analysis relative to control; assay type: functional, Homo sapiens; in short: as §5

| SMILES | IC50 (HeLa) [µM] | IC50 (A549 [1]) [µM] | IC50 (MCF7) [µM] | IC50 (HT-29 [7]) [µM] | ΔTm [9] [°C] | Activity (A549 [2]) [%] | IC50 (HMEC-1 [3]) [µM] | MAC (HMEC-1 [4]) [µM] | IC50 (HEK293) [µM] | Activity (A549 [5]) [%] | Activity (A549 [6]) [%] | Activity (A549 [8]) [%] | Activity (HMEC-1 [10]) [%] | Activity (HMEC-1 [12]) [%] | Activity (A549 [14]) [%] | ΔTm [17] [°C] | other results |
| --- | --- | --- | --- | --- | --- | --- | --- | --- | --- | --- | --- | --- | --- | --- | --- | --- | --- |
| COc1ccc(Cc2cn(CCNC(=O)Nc3cccc(Cl)c3)nn2)cc1 | > 200 | > 200 | > 200 | > 200 | 7.34 |  | > 200 | 50 | > 200 |  | 70 |  | 81 | 74 | 60 | 1.89 | Activity (A549 [11]): 86%; Activity (A549 [13]): 49%; Activity (HT-29 [15]): 76%; Activity (A549 [16]): 95% |
| COc1ccc(Cc2cn(CCNC(=O)Nc3ccc(Cl)cc3)nn2)cc1 | > 200 | > 200 | > 200 | > 200 | 5.09 |  | > 200 | 400 | > 200 |  | 69 |  | 102 | 90 | 73 | 1.93 | Activity (A549 [13]): 16%; Activity (HT-29 [15]): 84% |
| COc1ccc(Cc2cn(CCNC(=O)Nc3cccc(C)c3)nn2)cc1 | > 200 | > 200 | > 200 | > 200 | 5.21 |  | > 200 |  | > 200 |  | 90 |  | 91 | 76 |  | 2.55 |  |
| COc1ccc(Cc2cn(CCNC(=O)Nc3ccc(Br)cc3)nn2)cc1 | > 200 | > 200 | > 200 | > 200 | 2.61 |  | > 200 |  | > 200 |  | >100 |  | 55 | 40 |  | 8.74 | Activity (A549 [11]): 61%; Activity (A549 [16]): 70% |
| COc1ccc(Cc2cn(CCNC(=O)Nc3cccc(Br)c3)nn2)cc1 | > 200 | > 200 | > 200 | > 200 | 7.34 |  | > 200 |  | > 200 |  | 80 |  | 78 | 79 |  | 0.79 | Activity (A549 [11]): 80%; Activity (A549 [16]): 98% |
| COc1ccc(Cc2cn(CCNC(=O)Nc3ccccc3C)nn2)cc1 | > 200 | > 200 | > 200 | > 200 | 9.98 |  | > 200 | 200 | > 200 |  | 82 |  | 100 | 79 |  | 2.18 |  |
| COc1ccc(/C=C/c2cccc(NC(=O)Nc3ccccc3Cl)c2)cc1 | > 100 | 61 | > 100 | 47 | 10.2 | 109 | > 100 | 10 | 57 | 42 | 74 | 42 |  |  |  | 5.09 | Activity (HMEC-1 [18]): 121%; Activity (HMEC-1 [19]): 76% |
| COc1ccc(Cc2cn(CCNC(=O)Nc3ccccc3)nn2)cc1 | > 200 | > 200 | > 200 | > 200 | 10.5 |  | > 200 |  | > 200 |  | 83 |  | 105 | 97 |  | 2.1 |  |
| COc1ccc(Cc2cn(CCNC(=O)Nc3ccc(C)cc3)nn2)cc1 | > 200 | > 200 | > 200 | > 200 | 3.68 |  | > 200 |  | > 200 |  | 66 |  | 90 | 97 | 70 | 3.09 | Activity (A549 [13]): 6%; Activity (HT-29 [15]): 22% |

Now those with a lower IC50 (HeLa), led by results:

| IC50 (HeLa) [µM] | IC50 (A549 [1]) [µM] | IC50 (MCF7) [µM] | IC50 (HT-29 [7]) [µM] | ΔTm [9] [°C] | SMILES | Activity (A549 [2]) [%] | IC50 (HMEC-1 [3]) [µM] | MAC (HMEC-1 [4]) [µM] | IC50 (HEK293) [µM] | Activity (A549 [5]) [%] | Activity (A549 [6]) [%] | Activity (A549 [8]) [%] | Activity (HMEC-1 [10]) [%] | Activity (HMEC-1 [12]) [%] | Activity (A549 [14]) [%] | ΔTm [17] [°C] | other results |
| --- | --- | --- | --- | --- | --- | --- | --- | --- | --- | --- | --- | --- | --- | --- | --- | --- | --- |
| 10.5 | 38 | 37.2 | 20 |  | COc1ccc(/C=C\c2cccc(NC(=O)Nc3cccc(Cl)c3)c2)cc1 | 102 | 32.9 | 10 | 5 | 186 | 92 | 17 |  |  |  |  |  |
| 22 | 21 | 19 | 12 |  | COc1ccc(/C=C\c2cccc(NC(=O)Nc3ccccc3Cl)c2)cc1 | 114 | 33 | 10 | 6.5 | 177 | 83 | 61 |  |  |  |  |  |
| 8 | 29 | 17 | 33 |  | COc1ccc(/C=C\c2cccc(NC(=O)Nc3ccc(Cl)cc3)c2)cc1 | 118 | 33 | 1 | 20 | 100 | 75 | 69 |  |  |  |  |  |
| 7.8 | 11 | 0.08 | 3.8 |  | CCN(CC)CCNC(=O)c1c(C)[nH]c(/C=C2\C(=O)Nc3ccc(F)cc32)c1C [SUNITINIB] |  | 7 | 3 | 5 |  |  | 56 |  |  |  |  |  |
| 69 | 24 | > 100 | 20 | 16.2 | COc1ccc(CCc2cccc(NC(=O)Nc3ccccc3Cl)c2)cc1 | 100 | 48 | 1 | 90 | 100 | 61 | 76 |  |  | 63 | 2.25 |  |
| 16.5 | > 200 | 8.2 | 14 | 4.1 | COc1ccc(CCc2cccc(NC(=O)Nc3cccc(Cl)c3)c2)cc1 | 97 | 50 | 10 | 5.3 | 98 | 51 | 95 |  |  | 51 | 5.2 |  |
| 21 | > 200 | 15.3 | 1.5 | 10.2 | COc1ccc(CCc2cccc(NC(=O)Nc3ccc(Cl)cc3)c2)cc1 | 97 | > 200 | 100 | 1.8 | 96 | 38 | 65 |  |  | 44 | 2.27 | Activity (A549 [13]): 16% |
